Like-named read-outs stand apart in the source and are kept apart here.
Columns and labels:
[1] = ref 13 (Grande et al.); cited from earlier work
strain TA 98 = details: cited from earlier work
[2] = in vitro bioavailability, dialysis tubing procedure; type: in vitro ADME; details: sum of pepsin (stage 1) and pancreatin (stage 2) bioavailability
In short: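 Test compound at 1.0 × 10³ μM in DMSO, with porcine pepsin and 2.0 w/v% sodium cholate, sealed in a dialysis bag in 8.5 × 10⁻¹ N HCl, shaking at 37 ± 0.5 °C for 2 h. Porcine pancreatin in NaHCO3, amylase and esterase then added; bag in pH 7.0 phosphate buffer, 37 °C, 4 h. Outer liquid sampled after each stage and quantified by UV-Vis against pH 1.0/7.0 calibration curves as % unchanged compound recovered; triplicate.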

[3] = 2,2-diphenyl-1-picrylhydrazyl; type: biochemical; details: result in words
In short: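 DPPH· freshly prepared at 50 μM in methanol; test compound stocks in DMSO. Sample mixed with DPPH· solution, kept 30 min in the dark, absorbance read at 517 nm by UV-Vis. %RSA calculated against DMSO vehicle control across a series of sample concentrations. IC50 taken from %RSA plots.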

| total in vitro bioavailability [2] | SMILES | further results |
| --- | --- | --- |
| 22.20 ± 0.82% | NC(=O)COc1ccc(-c2cc(=O)c3c(OCC(N)=O)cc(OCC(N)=O)cc3o2)cc1 [Compound 2S3, 2,2′-((2-(4-(2-amino-2-oxoethoxy)phenyl)-4-oxo-4H-chromene-5,7-diyl)bis(oxy))diacetamide] | toxicity in mutagenicity study (strain TA 98): nontoxic; mutagenic activity (strain TA 98; strain TA 98): did not show any mutagenic activity; DPPH free radical scavenging activity (%RSA) [3]: very low |
| 16.19% | O=c1c(O)c(-c2ccc(O)c(O)c2)oc2cc(O)ccc12 [Compound 3S0, Fisetin, reference compound] | – |
| 34.81 ± 0.85% | NC(=O)COc1ccc2c(=O)c(OCC(N)=O)c(-c3ccc(OCC(N)=O)c(OCC(N)=O)c3)oc2c1 [Compound 3S3, 2,2′-((4-(3,7-bis(2-amino-2-oxoethoxy)-4-oxo-4H-chromen-2-yl)-1,2-phenylene)bis(oxy))diacetamide] | – |
| 15.40% | O=c1c(O)c(-c2ccc(O)cc2)oc2cc(O)cc(O)c12 [Compound 4S0, kaempferol, reference compound] | – |
| 19.29% | O=c1cc(-c2ccc(O)c(O)c2)oc2cc(O)cc(O)c12 [Compound 5S0, luteolin, reference compound] | – |

Further lines, the molecule ahead of its results:

| SMILES | total in vitro bioavailability [2] | further results |
| --- | --- | --- |
| O=c1c(O)c(-c2ccc(O)c(O)c2)oc2cc(O)cc(O)c12 [Compound 1S0, quercetin] | – | total in vitro bioavailability [1]: 10.7 ± 1.3% |
| NC(=O)COc1cc(OCC(N)=O)c2c(=O)c(OCC(N)=O)c(-c3ccc(OCC(N)=O)c(OCC(N)=O)c3)oc2c1 [Compound 1S3, 2,2′,2′′-((2-(3,4-bis(2-amino-2-oxoethoxy)phenyl)-4-oxo-4H-chromene-3,5,7-triyl)tris(oxy))triacetamide] | 20.70 ± 0.29% | toxicity in mutagenicity study (strain TA 98): nontoxic |
| O=c1cc(-c2ccc(O)cc2)oc2cc(O)cc(O)c12 [Compound 2S0, apigenin, reference compound] | 16.59% | DPPH free radical scavenging activity (%RSA) [3]: very low |
| NC(=O)COc1ccc(-c2oc3cc(OCC(N)=O)cc(OCC(N)=O)c3c(=O)c2OCC(N)=O)cc1 [Compound 4S3, 2,2′,2′′-((2-(4-(2-amino-2-oxoethoxy)phenyl)-4-oxo-4H-chromene-3,5,7-triyl)tris(oxy))triacetamide] | 21.34 ± 0.50% | – |
| NC(=O)COc1cc(OCC(N)=O)c2c(=O)cc(-c3ccc(OCC(N)=O)c(OCC(N)=O)c3)oc2c1 [Compound 5S3, 2,2′-((4-(5,7-bis(2-amino-2-oxoethoxy)-4-oxo-4H-chromen-2-yl)-1,2-phenylene)bis(oxy))diacetamide] | 34.87 ± 0.87% | – |

Reference: PMC8966662 (RSC Advances, 2022)
